According to ChEMBL document CHEMBL1687804, “Comparative efficacies of human simulated exposures of telavancin and vancomycin against methicillin-resistant Staphylococcus aureus with a range of vancomycin MICs in a murine pneumonia model” (Antimicrob Agents Chemother, 2010):
≈ marks a conversion by molar mass, not a printed value. Calls of active or inactive are those of the source. The calls are words filed in the database; no cut-off is given here.

Experiments:
Staphylococcus aureus [1] = assay: Antibacterial activity against vancomycin-intermediate Staphylococcus aureus isolate 435 by broth microdilution assay; type: functional
Summary of the method: (§1)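 MIC by broth microdilution using dry-form panels, run in triplicate per isolate; modal MIC reported. Isolates were stored at −80°C in skim milk and subcultured twice on Trypticase soy agar with 5% sheep blood at 35°C before use.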

Staphylococcus aureus [2] = assay: Antibacterial activity against community-associated methicillin-resistant Staphylococcus aureus isolate 145 by broth microdilution assay; type: functional; summary of the method: as §1
Staphylococcus aureus [3] = assay: Antibacterial activity against vancomycin-intermediate Staphylococcus aureus isolate 454 (NRS404) by broth microdilution assay; type: functional; summary of the method: as §1
Staphylococcus aureus [4] = assay: Antibacterial activity against vancomycin-intermediate Staphylococcus aureus isolate 453 (NRS23) by broth microdilution assay; type: functional; summary of the method: as §1
Staphylococcus aureus [5] = assay: Antibacterial activity against hospital-associated methicillin-resistant Staphylococcus aureus isolate 56 (494) by broth microdilution assay; type: functional; summary of the method: as §1
Staphylococcus aureus [6] = assay: Antibacterial activity against hospital-associated methicillin-resistant Staphylococcus aureus isolate 152 by broth microdilution assay; type: functional; summary of the method: as §1
Staphylococcus aureus [7] = assay: Antibacterial activity against hospital-associated methicillin-resistant Staphylococcus aureus isolate 412 by broth microdilution assay; type: functional; summary of the method: as §1
Staphylococcus aureus [8] = assay: Antibacterial activity against community-associated methicillin-resistant Staphylococcus aureus isolate 156 by broth microdilution assay; type: functional; summary of the method: as §1
Staphylococcus aureus [9] = assay: Antibacterial activity against hospital-associated methicillin-resistant Staphylococcus aureus isolate 336 by broth microdilution assay; type: functional; summary of the method: as §1
Staphylococcus aureus [10] = assay: Antibacterial activity against vancomycin-intermediate Staphylococcus aureus isolate 440 (A6298) by broth microdilution assay; type: functional; summary of the method: as §1
Staphylococcus aureus [11] = assay: Antibacterial activity against vancomycin-heteroresistant Staphylococcus aureus isolate 443 by broth microdilution assay; type: functional; summary of the method: as §1
Staphylococcus aureus [12] = assay: Antibacterial activity against hospital-associated methicillin-resistant Staphylococcus aureus isolate 360 by broth microdilution assay; type: functional; summary of the method: as §1
Staphylococcus aureus [13] = assay: Antibacterial activity against vancomycin-heteroresistant Staphylococcus aureus isolate 38 (Mu3) by broth microdilution assay; type: functional; summary of the method: as §1
Staphylococcus aureus [14] = assay: Antibacterial activity against vancomycin-intermediate Staphylococcus aureus isolate 440 (A6298) infected in neutropenic BALB/c mouse lung infection model assessed as reduction of CFU at 40 mg/kg, sc administered every 12 hrs measured after 48 hrs
Staphylococcus aureus [15] = assay: Antibacterial activity against vancomycin-heteroresistant Staphylococcus aureus isolate 38 (Mu3) infected in neutropenic BALB/c mouse lung infection model assessed as reduction of CFU at 40 mg/kg, sc administered every 12 hrs measured after 24 hrs
Staphylococcus aureus [16] = assay: Antibacterial activity against community-associated methicillin-resistant Staphylococcus aureus isolate 145 infected in neutropenic BALB/c mouse lung infection model assessed as reduction of CFU at 40 mg/kg, sc administered every 12 hrs measured after 48 hrs; further: unit not given here
Staphylococcus aureus [17] = assay: Antibacterial activity against community-associated methicillin-resistant Staphylococcus aureus isolate 145 infected in neutropenic BALB/c mouse lung infection model assessed as reduction of CFU at 40 mg/kg, sc administered every 12 hrs measured after 24 hrs; further: unit not given here
Staphylococcus aureus [18] = assay: Antibacterial activity against vancomycin-heteroresistant Staphylococcus aureus isolate 443 infected in neutropenic BALB/c mouse lung infection model assessed as reduction of CFU at 40 mg/kg, sc administered every 12 hrs measured after 24 hrs; further: unit not given here
Staphylococcus aureus [19] = assay: Antibacterial activity against vancomycin-intermediate Staphylococcus aureus isolate 454 (NRS404) infected in neutropenic BALB/c mouse lung infection model assessed as reduction of CFU at 40 mg/kg, sc administered every 12 hrs measured after 48 hrs; further: unit not given here
Staphylococcus aureus [20] = assay: Antibacterial activity against vancomycin-intermediate Staphylococcus aureus isolate 454 (NRS404) infected in neutropenic BALB/c mouse lung infection model assessed as reduction of CFU at 40 mg/kg, sc administered every 12 hrs measured after 24 hrs; further: unit not given here
Staphylococcus aureus [21] = assay: Antibacterial activity against hospital-associated methicillin-resistant Staphylococcus aureus isolate 336 infected in neutropenic BALB/c mouse lung infection model assessed as reduction of CFU at 40 mg/kg, sc administered every 12 hrs measured after 48 hrs; further: unit not given here
Staphylococcus aureus [22] = assay: Antibacterial activity against hospital-associated methicillin-resistant Staphylococcus aureus isolate 152 infected in neutropenic BALB/c mouse lung infection model assessed as reduction of CFU at 40 mg/kg, sc administered every 12 hrs measured after 24 hrs; further: unit not given here
Staphylococcus aureus [23] = assay: Antibacterial activity against hospital-associated methicillin-resistant Staphylococcus aureus isolate 56 (494) infected in neutropenic BALB/c mouse lung infection model assessed as reduction of CFU at 40 mg/kg, sc administered every 12 hrs measured after 24 hrs; further: unit not given here
Staphylococcus aureus [24] = assay: Antibacterial activity against hospital-associated methicillin-resistant Staphylococcus aureus isolate 412 infected in neutropenic BALB/c mouse lung infection model assessed as reduction of CFU at 40 mg/kg, sc administered every 12 hrs measured after 24 hrs; further: unit not given here
Staphylococcus aureus [25] = assay: Antibacterial activity against vancomycin-intermediate Staphylococcus aureus isolate 435 infected in neutropenic BALB/c mouse lung infection model assessed as reduction of CFU at 40 mg/kg, sc administered every 12 hrs measured after 24 hrs; further: unit not given here
Staphylococcus aureus [26] = assay: Antibacterial activity against community-associated methicillin-resistant Staphylococcus aureus isolate 156 infected in neutropenic BALB/c mouse lung infection model assessed as reduction of CFU at 40 mg/kg, sc administered every 12 hrs measured after 24 hrs; further: unit not given here
Staphylococcus aureus [27] = assay: Antibacterial activity against vancomycin-intermediate Staphylococcus aureus isolate 440 (A6298) infected in neutropenic BALB/c mouse lung infection model assessed as reduction of CFU at 40 mg/kg, sc administered every 12 hrs measured after 24 hrs
Staphylococcus aureus [28] = assay: Antibacterial activity against hospital-associated methicillin-resistant Staphylococcus aureus isolate 360 infected in neutropenic BALB/c mouse lung infection model assessed as reduction of CFU at 40 mg/kg, sc administered every 12 hrs measured after 24 hrs
Staphylococcus aureus [29] = assay: Antibacterial activity against vancomycin-intermediate Staphylococcus aureus isolate 453 (NRS23) infected in neutropenic BALB/c mouse lung infection model assessed as reduction of CFU at 40 mg/kg, sc administered every 12 hrs measured after 48 hrs; further: unit not given here
Staphylococcus aureus [30] = assay: Antibacterial activity against vancomycin-heteroresistant Staphylococcus aureus isolate 443 infected in neutropenic BALB/c mouse lung infection model assessed as reduction of CFU at 40 mg/kg, sc administered every 12 hrs measured after 48 hrs; further: unit not given here
Staphylococcus aureus [31] = assay: Antibacterial activity against vancomycin-intermediate Staphylococcus aureus isolate 435 infected in neutropenic BALB/c mouse lung infection model assessed as reduction of CFU at 40 mg/kg, sc administered every 12 hrs measured after 48 hrs; further: unit not given here
Staphylococcus aureus [32] = assay: Antibacterial activity against hospital-associated methicillin-resistant Staphylococcus aureus isolate 336 infected in neutropenic BALB/c mouse lung infection model assessed as reduction of CFU at 40 mg/kg, sc administered every 12 hrs measured after 24 hrs; further: unit not given here
Staphylococcus aureus [33] = assay: Antibacterial activity against vancomycin-intermediate Staphylococcus aureus isolate 453 (NRS23) infected in neutropenic BALB/c mouse lung infection model assessed as reduction of CFU at 40 mg/kg, sc administered every 12 hrs measured after 24 hrs; further: unit not given here

| Structure (SMILES) | MIC (Staphylococcus aureus [1]) [µg/mL] | MIC (Staphylococcus aureus [2]) [µg/mL] | MIC (Staphylococcus aureus [3]) [µg/mL] | MIC (Staphylococcus aureus [4]) [µg/mL] | MIC (Staphylococcus aureus [5]) [µg/mL] | MIC (Staphylococcus aureus [6]) [µg/mL] | MIC (Staphylococcus aureus [7]) [µg/mL] | MIC (Staphylococcus aureus [8]) [µg/mL] | MIC (Staphylococcus aureus [9]) [µg/mL] | MIC (Staphylococcus aureus [10]) [µg/mL] | MIC (Staphylococcus aureus [11]) [µg/mL] | MIC (Staphylococcus aureus [12]) [µg/mL] | MIC (Staphylococcus aureus [13]) [µg/mL] | other results |
| --- | --- | --- | --- | --- | --- | --- | --- | --- | --- | --- | --- | --- | --- | --- |
| CN(C)c1cc(NC(=O)CNC(C)(C)C)c(O)c2c1C[C@H]1C[C@H]3[C@H](N(C)C)C(O)=C(C(N)=O)C(=O)[C@@]3(O)C(O)=C1C2=O [TIGECYCLINE] | 0.25 (≈ 0.427 µM) | 0.25 (≈ 0.427 µM) | 0.125 (≈ 0.213 µM) | 0.125 (≈ 0.213 µM) | 0.5 (≈ 0.854 µM) | 0.25 (≈ 0.427 µM) | 0.25 (≈ 0.427 µM) | 0.125 (≈ 0.213 µM) | 0.5 (≈ 0.854 µM) | 0.125 (≈ 0.213 µM) | 0.25 (≈ 0.427 µM) | 0.25 (≈ 0.427 µM) | 0.5 (≈ 0.854 µM) |  |
| CCCCCCCCCC(=O)N[C@@H](Cc1c[nH]c2ccccc12)C(=O)N[C@H](CC(N)=O)C(=O)N[C@@H](CC(=O)O)C(=O)N[C@@H]1C(=O)NCC(=O)N[C@@H](CCCN)C(=O)N[C@@H](CC(=O)O)C(=O)N[C@H](C)C(=O)N[C@@H](CC(=O)O)C(=O)NCC(=O)N[C@H](CO)C(=O)N[C@@H]([C@H](C)CC(=O)O)C(=O)N[C@@H](CC(=O)c2ccccc2N)C(=O)O[C@@H]1C | 0.5 (≈ 0.309 µM) | 0.5 (≈ 0.309 µM) | 1 (≈ 0.617 µM) | 1 (≈ 0.617 µM) | 0.5 (≈ 0.309 µM) | 0.5 (≈ 0.309 µM) | 0.5 (≈ 0.309 µM) | 0.5 (≈ 0.309 µM) | 0.5 (≈ 0.309 µM) | 1 (≈ 0.617 µM) | 0.5 (≈ 0.309 µM) | 0.5 (≈ 0.309 µM) | 0.5 (≈ 0.309 µM) |  |
| CCC[C@@H]1C[C@@H](C(=O)N[C@@H]([C@H]2O[C@H](SC)[C@H](O)[C@@H](O)[C@H]2O)[C@H](C)Cl)N(C)C1 [CLINDAMYCIN] | ≤ 0.5 | ≥ 8 | ≤ 0.5 | ≥ 8 | 0.25 (≈ 0.588 µM) | 0.125 (≈ 0.294 µM) | ≤ 0.5 | ≤ 0.5 | ≥ 8 | ≥ 8 | ≥ 8 | ≥ 8 | ≥ 8 |  |
| CCCCCCCCCCNCCN[C@@]1(C)C[C@H](O[C@H]2[C@H](Oc3c4cc5cc3Oc3ccc(cc3Cl)[C@@H](O)[C@@H](NC(=O)[C@@H](CC(C)C)NC)C(=O)N[C@@H](CC(N)=O)C(=O)N[C@H]5C(=O)N[C@H]3C(=O)N[C@H](C(=O)N[C@H](C(=O)O)c5cc(O)c(CNCP(=O)(O)O)c(O)c5-c5cc3ccc5O)[C@H](O)c3ccc(c(Cl)c3)O4)O[C@H](CO)[C@@H](O)[C@@H]2O)O[C@@H](C)[C@H]1O [TELAVANCIN] | 1 (≈ 0.57 µM) | 0.5 (≈ 0.285 µM) | 1 (≈ 0.57 µM) | 1 (≈ 0.57 µM) | 0.5 (≈ 0.285 µM) | 0.25 (≈ 0.142 µM) | 0.5 (≈ 0.285 µM) | 0.5 (≈ 0.285 µM) | 0.5 (≈ 0.285 µM) | 1 (≈ 0.57 µM) | 0.5 (≈ 0.285 µM) | 0.5 (≈ 0.285 µM) | 0.5 (≈ 0.285 µM) | Activity (Staphylococcus aureus [14]): Active; Activity (Staphylococcus aureus [15]): Active; Activity (Staphylococcus aureus [16]): inactive; Activity (Staphylococcus aureus [17]): Active; Activity (Staphylococcus aureus [18]): Active; Activity (Staphylococcus aureus [19]): Active; Activity (Staphylococcus aureus [20]): Active; Activity (Staphylococcus aureus [21]): inactive; Activity (Staphylococcus aureus [22]): Active; Activity (Staphylococcus aureus [23]): Active; Activity (Staphylococcus aureus [24]): Active; Activity (Staphylococcus aureus [25]): Active; Activity (Staphylococcus aureus [26]): Active; Activity (Staphylococcus aureus [27]): Active; Activity (Staphylococcus aureus [28]): Active; Activity (Staphylococcus aureus [29]): Active; Activity (Staphylococcus aureus [30]): inactive; Activity (Staphylococcus aureus [31]): inactive; Activity (Staphylococcus aureus [32]): Active; Activity (Staphylococcus aureus [33]): Active |
| O=C(O)c1cn(C2CC2)c2cc(N3CCNCC3)c(F)cc2c1=O [CIPROFLOXACIN] | ≥ 16 | 8 (≈ 24.1 µM) | ≥ 16 | ≥ 16 | 0.5 (≈ 1.51 µM) | 0.5 (≈ 1.51 µM) | ≥ 16 | ≥ 16 | ≥ 16 | ≥ 16 | ≥ 16 | ≥ 16 | ≥ 16 |  |
